Compound activity from PubChem.
STAT3 act-1 – IL-6 driven STAT3 reporter potentiators, primary screen, U3A cells, luciferase, luminescence, MLSCN library; IL-6 STAT3-luciferase reporter; 100% = signal with IL-6 EC80 alone; activation (% of control), % at 5.6 µM; 190,000 compounds, 0.91% hits; AID 871, 2007;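 active means activation above the screen-wide mean of compound activation plus 3 SD, cut at about 130% in these data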;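 further: 0% = background luminescence of wells with medium and substrate only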
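Assay system – human STAT1-deficient U3A cells with stable STAT3-luciferase reporter · Also added – IL-6 (33 ng/mL) · Schedule – compound 1 h, then IL-6 6 h at 37 °C · Technique – reporter luminescence signal · Evaluation – % activation versus median of IL-6-stimulated wells · Benchmarks – IL-6-only wells as 100% reference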
STAT1 inh – STAT1 signaling inhibitors, primary screen, cell-based, HTS, luciferase reporter. NIH 3T3 STAT1-luciferase reporter, IFN-gamma, luminescence. inhibition, % at 5.5 µM. 200,000 compounds, 0.35% hits. AID 920, 2007;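 active means inhibition above a set limit, the mean inhibition across all tested compounds plus 3 SD, cut at about 34% in these data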;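 further: 0% = IFN-gamma with DMSO and 100% = IFN-gamma with 300 µM nifuroxazide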
STAT3 inh – IL-6 driven STAT3 reporter inhibitors, primary screen, U3A cells, luciferase, luminescence, MLSCN library; 190,000 compounds, 0.89% hits; inhibition, % at 5.5 µM; IL-6 STAT3-luciferase reporter; host cell line lacks STAT1; AID 862, 2007;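 active means inhibition above the mean inhibition across all screened compounds plus 3 SD, cut at about 44% in these data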;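 further: 0% = DMSO only wells and 100% = 100 µM nifuroxazide control wells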
APP 5'UTR act – activators of APP 5'UTR luciferase reporter, primary screen, SH-SY5Y cells. SH-SY5Y APP 5'UTR luciferase reporter, luminescence; zero percent = DMSO vehicle wells. activation, % at 2 µM. 190,000 compounds, 1% hits. AID 1276, 2008;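 active means activation above a set limit, based on mean plus 3 SD of controls, cut at about 140% in these data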
NF-kB neuron act – activators of NF-kB expression in neurons, primary screen, cell-based, HTS | human neuronal cells, NF-kB reporter expression; stronger effect = higher value | fold change at 12.5 µM | 190,000 compounds, 1.6% hits; in the data active means fold change above about 3.3
STAT1 act-1 – STAT1 signaling activators, primary screen, cell-based, HTS, luciferase reporter. NIH 3T3 STAT1-luciferase reporter, IFN-gamma, luminescence; 100% = IFN-gamma alone, no compound. 200,000 compounds, 2.6% hits. activation (% of control), % at 5.5 µM;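 active means activation above the screen-wide mean activation plus 3 SD, cut at about 130% in these data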;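 further: raw ratio to IFN-gamma control signal so 100% means no change and 0% no light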
STAT3 act-2 – STAT3 reporter potentiators, retest of hits, confirmation, U3A cells, luciferase, luminescence. shares compounds with STAT3 act-1. IL-6 potentiation; U3A cells lack STAT1; 100 means same as IL-6 alone. potentiation (% of control), % at 5.7 µM. 1,200 compounds, 64% hits;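 active means percent activation of the STAT3 luciferase reporter above a set limit taken from the earlier primary screen, cut at about 130% in these data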;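 further: 0% = background signal of medium plus substrate and 100% = median of IL-6 with DMSO wells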
NFkB act 2 – NF-kB reporter activators in human cells, counter-screen for STAT3 activator project; shares compounds with STAT3 act-1; AID 1309, 2008; NF-kappaB reporter activation; activation (% of control), % at 5.7 µM; 1,200 compounds, 11% hits; in the data active means activation above about 120%;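 further: reporter induced by TNF-alpha stimulation; 100% = median of stimulated DMSO wells and 0% = no signal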
STAT1 act-2 – STAT1 reporter activators, IFN-gamma induced, counter-screen for STAT3 activator project, cell-based, NIH 3T3, luciferase luminescence; shares compounds with STAT3 act-1; NIH 3T3 STAT1-luciferase reporter; activation (% of control), % at 5.7 µM; 1,200 compounds, 13% hits;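 active means activation above the solvent-only control well mean plus 3 SD, set per screening run, cut at about 120% in these data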;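 further: 100% = IFN-gamma with DMSO median signal so 100% means no change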
The depositor's hits bear a star. Only some compounds are listed: those with a hit (about 4.9% of all), similar ones and a draw of the others.

For CC1CN(C(=O)Nc2ccc(Br)cc2Cl)CC(C)O1 (centres undefined) the results were STAT3 act-1 92, STAT1 inh 2, STAT3 inh 17, APP 5'UTR act -7, NF-kB neuron act 1.3 and STAT1 act-1 99.
For CCOc1ccccc1NC(=O)c1nc(-c2ccccc2)oc1C the results were STAT3 act-1 141*, STAT1 inh -10, STAT3 inh -35, APP 5'UTR act 18, NF-kB neuron act 1.4, STAT1 act-1 107, STAT3 act-2 123, NFkB act 2 104 and STAT1 act-2 104.
Cc1cc(C)c2oc(-c3ccc(C)c(NC(=S)NC(=O)/C=C/c4ccco4)c3)nc2c1 was read as STAT3 act-1 151*, STAT1 inh 6, STAT3 inh -44, APP 5'UTR act 16, NF-kB neuron act 0.94, STAT1 act-1 94, STAT3 act-2 146*, NFkB act 2 109 and STAT1 act-2 103.
Screening O=C(O)CN(C1CCCCC1)S(=O)(=O)c1ccc(F)cc1 returned STAT3 act-1 105, STAT1 inh 1, STAT3 inh -3, APP 5'UTR act 15, NF-kB neuron act 1 and STAT1 act-1 98.
Screening COc1ccc(-c2nnc(SCC(=O)NCc3ccco3)o2)cc1 returned STAT3 act-1 103, STAT1 inh -5, STAT3 inh 1, APP 5'UTR act 10, NF-kB neuron act 1.3 and STAT1 act-1 104.
`c1ccc(-c2cc3c(-n4cccc4)ncnc3o2)cc1` gave STAT3 act-1 151*, STAT1 inh 12, STAT3 inh -52, APP 5'UTR act 2, NF-kB neuron act 1.2, STAT1 act-1 89, STAT3 act-2 160*, NFkB act 2 112 and STAT1 act-2 113.
`CCCC(=O)Nc1c(C(=O)OCC)[nH]c2ccccc12` gave STAT3 act-1 169*, STAT1 inh 11, STAT3 inh -77, APP 5'UTR act -2, NF-kB neuron act 1, STAT1 act-1 90, STAT3 act-2 149*, NFkB act 2 102 and STAT1 act-2 90.
Screening Clc1cccc(CN2CCCCCCC2)c1Cl returned STAT3 act-1 97, STAT1 inh -1, STAT3 inh -2, APP 5'UTR act -20, NF-kB neuron act 1 and STAT1 act-1 100.
Screening CCn1c(N2CCN(CC(=O)c3c(C)n(C)c4ccccc34)CC2)nc2c1c(=O)[nH]c(=O)n2C returned STAT3 act-1 93, STAT1 inh 3, STAT3 inh 12, APP 5'UTR act -5, NF-kB neuron act 0.68 and STAT1 act-1 97.
For Cc1cccc(Nc2nccc(N(C)C)c2C#N)c1 the results were STAT3 act-1 96, STAT1 inh -18, STAT3 inh 9, APP 5'UTR act -2, NF-kB neuron act 1.2 and STAT1 act-1 114.
For N#Cc1ccc(/C=C\c2nccc3c2[nH]c2ccccc23)cc1 the results were STAT3 act-1 157*, STAT1 inh -24, STAT3 inh -62, APP 5'UTR act 10, NF-kB neuron act 0.72, STAT1 act-1 119, STAT3 act-2 141*, NFkB act 2 103 and STAT1 act-2 103.
`CC1CC(C)(C)N2C(=O)C3(Nc4ccccc4S3)c3cccc1c32` (centres undefined) gave STAT3 act-1 107, STAT1 inh 6, STAT3 inh -1, APP 5'UTR act 1, NF-kB neuron act 0.87 and STAT1 act-1 95.
For COC(=O)CCC(=O)Nc1ccc(C)cc1OC(=O)CCC(=O)OC the results were STAT3 act-1 136*, STAT1 inh -1, STAT3 inh -42, APP 5'UTR act 9, NF-kB neuron act 0.92, STAT1 act-1 105, STAT3 act-2 108, NFkB act 2 100 and STAT1 act-2 98.
For CCn1c(=O)c(C(=O)Nc2ccccc2C)c(O)c2ccccc21 the results were STAT3 act-1 140*, STAT1 inh -8, STAT3 inh -44, APP 5'UTR act 65, NF-kB neuron act 1.3, STAT1 act-1 106, STAT3 act-2 141*, NFkB act 2 111 and STAT1 act-2 115.
`O=C(/C=C/c1ccccc1)C1=C(O)C(=O)N(CCO)C1c1ccccc1[N+](=O)[O-]` (centres undefined) gave STAT3 act-1 144*, STAT1 inh -1, STAT3 inh -47, APP 5'UTR act -21, NF-kB neuron act 1.2, STAT1 act-1 99, STAT3 act-2 152*, NFkB act 2 104 and STAT1 act-2 82.
Screening COC(=O)c1sccc1NC(=O)Nc1cccc(F)c1 returned STAT3 act-1 150*, STAT1 inh -29, STAT3 inh -43, APP 5'UTR act 4, NF-kB neuron act 0.8, STAT1 act-1 127, STAT3 act-2 131, NFkB act 2 121* and STAT1 act-2 135*.
For CCOc1ccc(-c2noc(-c3cccnc3)n2)cc1OC the results were STAT3 act-1 94, STAT1 inh -29, STAT3 inh 10, APP 5'UTR act 4, NF-kB neuron act 1.1 and STAT1 act-1 127.
For O=C(Nc1cccc([N+](=O)[O-])c1)c1ccn[nH]1 the results were STAT3 act-1 101, STAT1 inh -29, STAT3 inh 1, APP 5'UTR act 28, NF-kB neuron act 2.3 and STAT1 act-1 126.
Screening COc1ccccc1C(=O)COC(=O)c1ccccc1O returned STAT3 act-1 151*, STAT1 inh -6, STAT3 inh -56, APP 5'UTR act 20, NF-kB neuron act 1.1, STAT1 act-1 103, STAT3 act-2 150*, NFkB act 2 106 and STAT1 act-2 105.
For Cc1nn(CC(=O)NCc2cc3ccccc3[nH]2)c(C)c1[N+](=O)[O-] the results were STAT3 act-1 138*, STAT1 inh 24, STAT3 inh -42, APP 5'UTR act 5, NF-kB neuron act 0.9, STAT1 act-1 78, STAT3 act-2 161*, NFkB act 2 104 and STAT1 act-2 89.
